Data set [1] deals with T1, Voltage-gated inwardly rectifying potassium channel KCNH2 (Homo sapiens, UniProt Q12809). Put plainly: Displacement of [35S]MK-499 from human ERG. For orientation: Displacement assays read how much labelled ligand stays bound in the presence of the test substance.
The target of data set [2] is T1, Voltage-gated inwardly rectifying potassium channel KCNH2. Briefly: Inhibition of human ERG after 6 mins by electrophysiological assay.
The test system of data set [3] is Rattus norvegicus. Briefly: Diuretic activity in Sprague-Dawley rat at 3 mg/kg via oral gavage administered 30 mins prior to void induction by loading saline measured upto 4 hrs relative to vehicle treated control. It is filed as functional. A digest of the protocol: (§1)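 Acute 4 h study in Sprague-Dawley rats after oral dosing, n = 5 per group. Urine volume and sodium and potassium excretion were expressed as fold increase over vehicle-treated animals. Significance was tested versus vehicle (p < 0.05 or p < 0.01).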

In data set [4] the test system is Rattus norvegicus. Put plainly: Diuretic activity in Sprague-Dawley rat at 10 mg/kg via oral gavage administered 30 mins prior to void induction by loading saline measured upto 4 hrs relative to vehicle treated control. It is filed as functional. A digest of the protocol:
as §1

Data set [5] has as its system Rattus norvegicus. Briefly: Natriuretic activity in Sprague-Dawley rat at 3 mg/kg via oral gavage administered 30 mins prior to void induction by loading saline measured upto 4 hrs relative to vehicle treated control. Format: functional. A digest of the protocol:
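Acute 4 h diuresis/natriuresis study in SD rats given a single oral dose, n = 5 per group. Urinary sodium output is expressed as fold increase over vehicle-treated animals, with significance tested against vehicle.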

In data set [6] the test system is Rattus norvegicus. Briefly: Natriuretic activity in Sprague-Dawley rat at 10 mg/kg via oral gavage administered 30 mins prior to void induction by loading saline measured upto 4 hrs relative to vehicle treated control. It is filed as functional. The essentials:
as §1

Data set [7] concerns Rattus norvegicus. Briefly: Diuretic activity in Sprague-Dawley rat at 0.3 mg/kg via oral gavage administered 30 mins prior to void induction by loading saline measured upto 4 hrs relative to vehicle treated control. Format: functional. A digest of the protocol: (§2)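 Acute rat diuresis model in male-unspecified Sprague-Dawley rats, single oral dose, urine collected over 4 h. Urine volume, sodium excretion and potassium excretion expressed as fold increase over vehicle-treated controls; n = 5 per group; significance tested against vehicle.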

Data set [8] relates to Rattus norvegicus. Put plainly: Diuretic activity in Sprague-Dawley rat at 1 mg/kg via oral gavage administered 30 mins prior to void induction by loading saline measured upto 4 hrs relative to vehicle treated control. Format: functional. A digest of the protocol: as §2
The test system of data set [9] is Rattus norvegicus. Put plainly: Natriuretic activity in Sprague-Dawley rat at 0.3 mg/kg via oral gavage administered 30 mins prior to void induction by loading saline measured upto 4 hrs relative to vehicle treated control. Format: functional. A digest of the protocol:
as §2

Data set [10] has as its system Rattus norvegicus. Briefly: Natriuretic activity in Sprague-Dawley rat at 1 mg/kg via oral gavage administered 30 mins prior to void induction by loading saline measured upto 4 hrs relative to vehicle treated control. Format: functional. A digest of the protocol:
as §2

Data set [11] has as its system Rattus norvegicus. Put plainly: Kaliuretic activity in Sprague-Dawley rat at 3 mg/kg via oral gavage administered 30 mins prior to void induction by loading saline measured upto 4 hrs relative to vehicle treated control. Format: functional. The essentials: as §2
Data set [12] deals with Rattus norvegicus. Put plainly: Kaliuretic activity in Sprague-Dawley rat at 0.3 mg/kg via oral gavage administered 30 mins prior to void induction by loading saline measured upto 4 hrs relative to vehicle treated control. Format: functional. The essentials: as §2
In data set [13] the test system is Rattus norvegicus. Put plainly: Kaliuretic activity in Sprague-Dawley rat at 1 mg/kg via oral gavage administered 30 mins prior to void induction by loading saline measured upto 4 hrs relative to vehicle treated control. It is filed as functional. The essentials: as §2
A short description of data set [14]: Clearance in rat at 0.5 mg/kg, iv or 1 mg/kg, po. The note with it: in vivo. Format: ADME, organism-based.
Data set [15] is described as follows: Volume of distribution at steady state in rat at 0.5 mg/kg, iv or 1 mg/kg, po. It is filed as ADME, organism-based. The note with it: in vivo, read-out: Vdss.
Data set [16] can be described thus: Dose normalized AUC in rat at 1 mg/kg, po. Format: ADME, organism-based. The following applies: in vivo.
Data set [17] in a line: Half life in rat at 0.5 mg/kg, iv or 1 mg/kg, po. It is filed as ADME, organism-based. The following applies: in vivo.
The nature of data set [18]: Oral bioavailability in rat at 1 mg/kg. It is filed as ADME, organism-based. The following applies: in vivo.
In data set [19] the target is T2, ATP-sensitive inward rectifier potassium channel 1 (Homo sapiens, UniProt P48048).
T2 sequence (P48048 whole entry): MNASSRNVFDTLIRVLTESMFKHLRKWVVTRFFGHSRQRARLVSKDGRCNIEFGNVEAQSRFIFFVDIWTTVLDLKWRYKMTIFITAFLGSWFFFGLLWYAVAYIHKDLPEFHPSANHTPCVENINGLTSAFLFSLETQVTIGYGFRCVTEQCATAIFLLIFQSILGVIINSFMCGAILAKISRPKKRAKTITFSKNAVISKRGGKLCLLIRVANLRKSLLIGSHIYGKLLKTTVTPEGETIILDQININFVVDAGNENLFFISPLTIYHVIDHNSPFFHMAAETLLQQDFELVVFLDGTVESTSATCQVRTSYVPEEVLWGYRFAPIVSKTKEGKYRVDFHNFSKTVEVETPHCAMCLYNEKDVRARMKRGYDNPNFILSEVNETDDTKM
Put plainly: Inhibition of ROMK (unknown origin) after 30 mins by 86Rb+ efflux assay.

The species entered for data set [20] is Homo sapiens. Put plainly: Selectivity ratio of IC50 for human ERG to IC50 for ROMK (unknown origin).
A short description of data set [21]: Clearance in rat at 1 mg/kg, iv or 2 mg/kg, po. It is filed as ADME, organism-based. The following applies: in vivo. A digest of the protocol:
(§3)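 Rats dosed once at 1 mg/kg IV and, separately, 2 mg/kg PO, with n = 3. Derived parameters were plasma clearance, Vdss, dose-normalized oral AUC (μM·h·kg/mg), half-life, and oral bioavailability (F%).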

Data set [22] can be described thus: Volume of distribution at steady state in rat at 1 mg/kg, iv or 2 mg/kg, po. It is filed as ADME, organism-based. The following applies: in vivo, read-out: Vdss. A digest of the protocol:
as §3

Data set [23] in a line: Dose normalized AUC in rat at 2 mg/kg, po. It is filed as ADME, organism-based. The note with it: in vivo. A digest of the protocol: as §3
A short description of data set [24]: Oral bioavailability in rat at 2 mg/kg. Format: ADME, organism-based. The following applies: in vivo. A digest of the protocol: as §3
Data set [25] is described as follows: Half life in rat at 1 mg/kg, iv or 2 mg/kg, po. Format: ADME, organism-based. The note with it: in vivo. The essentials:
as §3

The target of data set [26] is T2, ATP-sensitive inward rectifier potassium channel 1. Briefly: Inhibition of ROMK (unknown origin) expressed in CHO cells after 6 mins by electrophysiological assay. It is filed as cell-based.
For data set [27], the species on record is Homo sapiens. Put plainly: Selectivity ratio of IC50 for human ERG to IC50 for ROMK (unknown origin) expressed in CHO cells by electrophysiological assay. Format: cell-based. The essentials: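 Both channels were tested in electrophysiology (EP) assays. The ratio is the hERG EP IC50 divided by the ROMK EP IC50.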
Data set [28] deals with Rattus norvegicus. Put plainly: Kaliuretic activity in Sprague-Dawley rat administered via oral gavage 30 mins prior to void induction by loading saline measured upto 4 hrs relative to vehicle treated control. It is filed as functional. The essentials:
as §1

Data set [29] relates to Rattus norvegicus. Briefly: Antihypertensive activity in spontaneously hypertensive rat assessed as reduction in systolic blood pressure at 25 mg/kg via oral gavage qd administered for 4 days measured on day 4 by telemetry (reference value: 2.5 +/- 2.2 mmHg). Format: functional.

In general, IC50 refers to the midpoint of a concentration-inhibition curve. Read a low IC50 as greater potency. Broadly, the half-life is the time needed for the level to fall by half in the phase considered. Low readings indicate fast loss, high ones slow loss. As a reminder, the bioavailability is the share of a dose that reaches the circulation, judged against a reference dose that is usually intravenous.

Each structure is given as a SMILES string.

T1 sequence (Q12809 whole entry): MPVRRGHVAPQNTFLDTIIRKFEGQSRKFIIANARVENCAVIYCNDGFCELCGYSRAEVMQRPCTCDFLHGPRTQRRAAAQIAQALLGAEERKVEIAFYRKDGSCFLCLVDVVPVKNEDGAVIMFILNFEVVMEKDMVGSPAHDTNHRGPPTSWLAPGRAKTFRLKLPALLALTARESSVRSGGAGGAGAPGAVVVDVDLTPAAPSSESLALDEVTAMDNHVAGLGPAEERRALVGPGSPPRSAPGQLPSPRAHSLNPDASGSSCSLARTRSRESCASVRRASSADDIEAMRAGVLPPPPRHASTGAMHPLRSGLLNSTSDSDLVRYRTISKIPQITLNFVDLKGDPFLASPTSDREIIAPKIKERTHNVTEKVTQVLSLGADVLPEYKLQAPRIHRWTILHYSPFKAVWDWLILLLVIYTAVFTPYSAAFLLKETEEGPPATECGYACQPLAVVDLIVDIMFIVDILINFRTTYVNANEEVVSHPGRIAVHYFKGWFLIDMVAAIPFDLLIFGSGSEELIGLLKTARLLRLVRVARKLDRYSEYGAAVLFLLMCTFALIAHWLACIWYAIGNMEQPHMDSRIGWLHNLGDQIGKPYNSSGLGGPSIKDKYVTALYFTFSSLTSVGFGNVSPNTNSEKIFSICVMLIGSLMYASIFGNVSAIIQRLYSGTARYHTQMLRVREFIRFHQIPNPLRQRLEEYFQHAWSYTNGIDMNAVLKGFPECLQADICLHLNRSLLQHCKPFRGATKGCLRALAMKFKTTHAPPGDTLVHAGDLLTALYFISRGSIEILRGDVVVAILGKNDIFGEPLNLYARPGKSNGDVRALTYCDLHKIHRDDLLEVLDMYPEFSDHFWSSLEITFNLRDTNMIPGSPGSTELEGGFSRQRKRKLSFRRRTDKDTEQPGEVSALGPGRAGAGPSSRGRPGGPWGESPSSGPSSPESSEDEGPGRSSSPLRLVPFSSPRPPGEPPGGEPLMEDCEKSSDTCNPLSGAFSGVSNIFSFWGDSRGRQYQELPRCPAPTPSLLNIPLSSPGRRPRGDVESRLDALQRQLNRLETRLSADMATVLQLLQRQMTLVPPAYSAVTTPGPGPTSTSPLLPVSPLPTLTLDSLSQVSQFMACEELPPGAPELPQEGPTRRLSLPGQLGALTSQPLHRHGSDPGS

As for `Cc1c(C(O)CN2CCN(CC(O)c3ccc4c(c3C)COC4=O)CC2)ccc2c1COC2=O` (centres undefined), the concentration for half-maximal inhibition (IC50) in data set [1] turned out to be 23 µM; in data set [2] it was 28 µM. The “fold change (FC)” value in [3] is on record as 6.7; in data set [4], 6.8; in data set [5], 9.4; in [6] it was 9.5.
In the case of `Cc1c([C@H](O)CN2CCN(C[C@@H](O)c3ccc4c(c3C)COC4=O)CC2)ccc2c1COC2=O`, the IC50 in data set [1] turned out to be 47 µM; in data set [2] it was 22 µM. For the same compound, the “fold change (FC)” value came to 1.9 in data set [3]; 2.2 in data set [5]; 1.3 in data set [7]; 1.6 in data set [8]; 1.4 in data set [9]; 1.5 in [10]. Besides, the “fold change (FC)” value in [11] was 0.9; in data set [12], 1.1; in data set [13], 1. The clearance in data set [14] amounted to 82 mL/min/kg. Also, in data set [15], the Vd worked out at 5.8 L/kg. Moreover, the AUC/dose in data set [16] stood at 0.13 µM·kg·h/mg. For the same compound, the half-life in data set [17] was 51.6 min. Further, the bioavailability in data set [18] is 45%.
For `Cc1c(C(O)CN2CCN(C(=O)Cc3ccc(-n4cnnn4)cc3)CC2)ccc2c1COC2=O` (centres undefined), the IC50 worked out at 510 nM in [19] and 100 µM in data set [1]. In addition, the Ratio IC50 in [20] is 200.
For `Cc1c(CCN2CCN(CCc3ccc4c(c3C)COC4=O)CC2)ccc2c1COC2=O`, in data set [1], the IC50 was 3 µM. In addition, the Ratio IC50 in data set [20] was found to be 39.
For the compound `Cc1c(C(C)CN2CCN(C(=O)Cc3ccc(-n4cnnn4)cc3)CC2)ccc2c1COC2=O` (centres undefined), the half-inhibitory concentration (IC50) in [19] turned out to be 160 nM; in [1], 60 µM. The Ratio IC50 in data set [20] was 380.
Take `Cc1c(C(F)CN2CCN(C(=O)Cc3ccc(-n4cnnn4)cc3)CC2)ccc2c1COC2=O` (centres undefined): the IC50 in [19] amounted to 69 nM; in data set [1], 68 µM. For the same compound, in data set [20], the Ratio IC50 came out at 1000. In [21], this compound yielded a clearance of 58 mL/min/kg. In addition, the Vd in [22] came out at 1.4 L/kg. In addition, in data set [23], the AUC/dose is 0.23 µM·h. The same compound registered a bioavailability in data set [24] of 36%. Further, in [25], the half-life was 21 min.
In the case of `Cc1c(CCN2CCN(CC(O)c3ccc4c(c3C)COC4=O)CC2)ccc2c1COC2=O` (centres undefined), 34 nM corresponded to half-maximal inhibition in data set [19] (IC50).
On to `Cc1c([C@H](O)CN2CCN(C[C@H](O)c3ccc4c(c3C)COC4=O)CC2)ccc2c1COC2=O`, for which the results for the IC50 in data set [1] and in [2] were 100 µM and above 30 µM, respectively. The “fold change (FC)” value in data set [3] came out at 4.5; in data set [5] it was 4.1; in data set [8], 3.5; in [10] it was 3.7; in [11], 1.1; in [13] it was 1.3. Besides, the clearance in data set [14] was found to be 54 mL/min/kg. Also, the Vd in [15] was 4.5 L/kg. The AUC/dose in [16] is 0.3 µM·kg·h/mg. Besides, the half-life in data set [17] is 84 min. In data set [18], this compound came in with a bioavailability of 44%.
For `Cc1c(C(F)CN2CCN(CC(F)c3ccc4c(c3C)COC4=O)CC2)ccc2c1COC2=O` (centres undefined), the IC50 is 96 nM in data set [19], 40 µM in [1], 117 nM in [26] and above 90 µM in data set [2]. Also, the Ratio IC50 in data set [20] was 420; in data set [27], above 770. The “fold change (FC)” value stood at 1.6 in data set [3], 3 in [4], 1.7 in [5] and 3 in [6].
As for `NS(=O)(=O)c1cc2c(cc1Cl)NCNS2(=O)=O` [HYDROCHLOROTHIAZIDE], the “fold change (FC)” value in [28] is 2. Moreover, the Activity in data set [29] is reported as 15 mmHg.

The values are drawn from ChEMBL document CHEMBL4425169 (ACS Med Chem Lett, 2016).
